Experimental data published in paper PMC3624906 (The Biochemical journal, 2012).

Columns and labels:
GST-MIM-S1 (murine) = GST-MIM-S1 (murine) (UniProt Q8R1S4); assay: pull-down
MIM-GFP = target: T1, MIM-GFP (murine, UniProt Q8R1S4 1-759); assay: co-IP
T1 sequence (looked up): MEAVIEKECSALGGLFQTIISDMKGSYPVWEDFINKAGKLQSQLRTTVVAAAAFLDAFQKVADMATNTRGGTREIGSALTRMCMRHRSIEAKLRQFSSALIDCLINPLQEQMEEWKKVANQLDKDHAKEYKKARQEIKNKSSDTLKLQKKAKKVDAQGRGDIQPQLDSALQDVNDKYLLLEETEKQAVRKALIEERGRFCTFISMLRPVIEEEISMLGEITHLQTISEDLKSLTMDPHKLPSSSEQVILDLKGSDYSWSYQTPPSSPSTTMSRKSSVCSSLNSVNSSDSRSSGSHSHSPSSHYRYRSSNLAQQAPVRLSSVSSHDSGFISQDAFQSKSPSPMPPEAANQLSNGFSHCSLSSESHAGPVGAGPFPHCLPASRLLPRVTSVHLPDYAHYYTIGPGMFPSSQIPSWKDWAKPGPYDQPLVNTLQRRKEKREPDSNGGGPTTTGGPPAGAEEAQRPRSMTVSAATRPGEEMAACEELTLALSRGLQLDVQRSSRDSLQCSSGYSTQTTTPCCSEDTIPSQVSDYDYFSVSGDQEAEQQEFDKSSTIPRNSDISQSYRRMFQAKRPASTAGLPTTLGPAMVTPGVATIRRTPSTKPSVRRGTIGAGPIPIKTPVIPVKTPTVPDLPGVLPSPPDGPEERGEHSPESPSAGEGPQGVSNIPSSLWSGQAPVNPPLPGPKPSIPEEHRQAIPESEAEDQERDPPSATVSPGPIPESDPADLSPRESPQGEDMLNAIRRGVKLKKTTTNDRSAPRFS

MIM-Myc [1] = target: T2, MIM-Myc (murine, UniProt Q8R1S4 1-759); assay: pull-down
T2 sequence (looked up): T1 sequence (looked up)

MIM-I-BAR-Myc = assay: Pull-down of cell lysates with GST-MIM-S1/-S2, unbound MIM by Western blot; type: binding, murine; settings: GST-tagged recombinant peptide, Western blot anti-Myc, in words
In short: (§1)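 GST-tagged test peptide made in DH5α (0.5 mM IPTG added at OD600 0.3–0.4, then 90 min). It was captured on glutathione Sepharose 4B (2 h, 4°C) and washed in PBS. 293T cells were transfected with the Myc-tagged MIM construct and lysed 48 h later. Lysates were precipitated with the bead-bound peptide at varying concentrations. Supernatant (unbound MIM) and washed pellets were analysed by SDS-PAGE/anti-Myc Western blot with chemiluminescence.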

MIM-Myc [2] = assay: as above; type: binding, murine; settings: GST-tagged recombinant peptide, Western blot anti-Myc, in words
In short: as §1

MIM-Myc [3] = target: T2, MIM-Myc; assay: co-IP

MIM-I-BAR-Myc (domain or fragment) gave a Kd (GST-MIM-S1 (murine)) of 0.065 µM.

B1: GST-MIM-S1 (domain or fragment, murine, UniProt Q8R1S4 18-89, looked up)
chain: TIISDMKGSYPVWEDFINKAGKLQSQLRTTVVAAAAFLDAFQKVADMATNTRGGTREIGSALTRMCMRHRSI
B1 was tested, and the IC50 (MIM-GFP) was 0.213 µM and the Kd (MIM-Myc [1]) was 0.11 µM.

B2: GST-MIM-S1: recombinant GST-tagged form of peptide MIM-S1 (protein)
chain: B1 chain
modifications: left off: GST, end not stated, kept
In the case of B2, the “pull-down of MIM-I-BAR-Myc from 293T lysates” value (MIM-I-BAR-Myc) is reported as “able to precipitate effectively” and the “pull-down of MIM-Myc from 293T lysates” value (MIM-Myc [2]) is reported as “able to precipitate effectively”.

B3: MIM-S3 (peptide)
chain: AFQKVADMATNTRGGTREIGSALTRMCMRHRSI
Work on B3 yielded an IC50 (MIM-Myc [3]) of 0.14 µM.
